From ChEMBL document CHEMBL3112531, “Synthesis and evaluation of 4-(2-pyrimidinylamino) benzamides inhibitors of hedgehog signaling pathway” (Bioorg Med Chem Lett, 2014) come the findings set out here.

SMILES strings stand for the structures.

Data set [1] can be described thus: Mean residence time (0 to t) in Sprague-Dawley rat at 5 mg/kg, po. On the set-up: dose 5 mg/kg, route oral. Type of data set: ADME, organism-based. The conditions noted are these: in vivo. The procedure, abridged:
(§1)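 SD rats dosed orally at 5 mg/kg in 0.5% HPMC + 0.3% Tween-80 (pH 2.8). Blood samples (n = 3) were centrifuged at 4000 rpm for 5 min at 4 °C. Plasma concentration–time data were analysed noncompartmentally.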

Data set [2] is described as follows: Cmax in Sprague-Dawley rat at 1 mg/kg, iv. Type of data set: ADME, organism-based. On the set-up: dose 1 mg/kg, route intravenous. The conditions noted are these: in vivo. The essentials:
(§2)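 SD rats given a single 1 mg/kg iv dose in 5% DMA + 5% Tween-80. Plasma concentration–time data were analysed by a noncompartmental approach.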

The subject of data set [3] is Rattus norvegicus. Briefly: Volume of distribution at steady state in Sprague-Dawley rat at 5 mg/kg, po. The conditions noted are these: in vivo. Type of data set: ADME, organism-based. On the set-up: dose 5 mg/kg, route oral. The procedure, abridged:
as §1

A short description of data set [4]: Half life in Sprague-Dawley rat at 5 mg/kg, po. Type of data set: ADME, organism-based. Also on record: dose 5 mg/kg, route oral. The conditions noted are these: in vivo. The essentials:
as §1

Data set [5] deals with Rattus norvegicus. Briefly: Volume of distribution at steady state in Sprague-Dawley rat at 1 mg/kg, iv. Type of data set: ADME, organism-based. The conditions noted are these: in vivo. On the set-up: dose 1 mg/kg, route intravenous. The essentials: as §2
The nature of data set [6]: Ratio of GDC-0449 IC50 to compound IC50 for hedgehog signaling pathway in mouse NIH/3T3 cells by Gli1-luciferase reporter gene assay. Type of data set: cell-based.
The nature of data set [7]: AUC in Sprague-Dawley rat at 1 mg/kg, iv. The conditions noted are these: plasma. Type of data set: ADME, organism-based. Also on record: dose 1 mg/kg, route intravenous. The procedure, abridged:
as §2

Data set [8] in a line: Cmax in Sprague-Dawley rat at 5 mg/kg, po. Type of data set: ADME, organism-based. Also on record: dose 5 mg/kg, route oral. The following applies: in vivo. The essentials:
as §1

Data set [9] deals with Rattus norvegicus. Kind of data set: Mean residence time (0 to t) in Sprague-Dawley rat at 1 mg/kg, iv. Type of data set: ADME, organism-based. Also on record: dose 1 mg/kg, route intravenous. The following applies: in vivo. The procedure, abridged: as §2
Data set [10] in a line: AUC in Sprague-Dawley rat at 5 mg/kg, po. Type of data set: ADME, organism-based. On the set-up: dose 5 mg/kg, route oral. The conditions noted are these: plasma. The procedure, abridged: as §1
Data set [11] can be described thus: Clearance in Sprague-Dawley rat at 5 mg/kg, po. The following applies: in vivo. Also on record: dose 5 mg/kg, route oral. Type of data set: ADME, organism-based. The essentials: as §1
Data set [12] in a line: Inhibition of hedgehog signaling pathway in mouse NIH/3T3 cells by Gli1-luciferase reporter gene assay. Type of data set: cell-based. The conditions noted are these: NIH3T3.
A short description of data set [13]: Half life in Sprague-Dawley rat at 1 mg/kg, iv. Type of data set: ADME, organism-based. On the set-up: dose 1 mg/kg, route intravenous. The conditions noted are these: in vivo. The essentials:
as §2

The nature of data set [14]: Oral bioavailability in Sprague-Dawley rat at 5 mg/kg. Type of data set: ADME, organism-based. The conditions noted are these: in vivo. The essentials:
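Oral dosing of SD rats at 5 mg/kg in 0.5% HPMC + 0.3% Tween-80 (pH 2.8), with blood samples n = 3, alongside iv dosing at 1 mg/kg in 5% DMA + 5% Tween-80. Plasma concentration–time data were analysed noncompartmentally.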

`Cc1ccc(CN2CCOCC2)cc1NC(=O)c1ccc(Nc2ncc(C)c(-c3ccc(OC(F)(F)F)cc3)n2)cc1`: the MRT last in data set [1] turned out to be 6.6 h. In addition, the figures for the Cmax in data set [2] and in data set [8] were 1200 ng/mL and 280 ng/mL, respectively. Also, the figures for the Vdss in the data set on Rattus norvegicus [3] and in the data set on Rattus norvegicus [5] were 16.3 L/kg and 7.4 L/kg, respectively. The half-life in data set [4] is 5.8 h; in data set [13] it was 7.2 h. Also, the Ratio IC50 in [6] came out at 7. Moreover, the AUC in [7] came to 1300 ng·h/mL; in data set [10], 2400 ng·h/mL. Besides, the MRT in the data set on Rattus norvegicus [9] turned out to be 4.1 h. This molecule also displayed a CL/F in data set [11] of 32.8 mL/min/kg. This molecule also showed an IC50 in data set [12] of 0.53 nM. In data set [14], the bioavailability amounted to 46.3%.

As a reminder, the MRT last is a mean duration of stay, worked out from the concentration-time curve. Broadly, the Cmax is the maximum level reached in the sampled fluid or tissue. The half-life is the time in which the quantity being followed falls by half. For orientation: AUC means the area under the concentration-time curve, a measure of exposure. The MRT is the average time that molecules of a dose stay in the body. As a reminder, the CL/F is clearance divided by bioavailability, as obtained after extravascular dosing. A word on the IC50: it is the concentration that gives 50% inhibition. Broadly, the bioavailability is dose-corrected exposure relative to a reference, in per cent. The low end stands for poor availability, the high end for good availability.
